The structures appear in SMILES notation. Structures can show the parent of a compound that is named as a salt.

Assay [1] has as its target Poly [ADP-ribose] polymerase 1 (Homo sapiens, UniProt P09874). As to the kind of experiment: Inhibition of PARP1.
The next assay concerns DU-145. As to the kind of experiment: Cytotoxicity against human DU145 cells at 10 uM by MTT assay. The class given is functional.
The test system of assay [2] is HCT-116. As to the kind of experiment: Induction of temozolomide-induced cytotoxicity in human HCT116 cells assessed as potentiation factor, ratio of cytotoxic IC50 for temozolomide alone to cytotoxic IC50 temozolomide in presence of drug. The class given is functional. In short, it runs like this:
(§1)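 HCT116 cells in RPMI 1640 with 10% FBS at 37 °C under 5% CO2 were seeded at 3 x 10^4 cells/well and grown overnight. On day 2, medium was replaced with graded temozolomide or etoposide, with or without PARP-1 inhibitor at 0.5 µM. On day 4, CCK-8 was added for 4 h and A450 read. IC50 came from four-parameter logistic fits. Potentiation factor = IC50 (agent alone)/IC50 (agent + inhibitor); mean±S.D. of ≥3 independent experiments.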

The test system of assay [3] is HCT-116. As to the kind of experiment: Induction of etoposide-induced cytotoxicity in human HCT116 cells assessed as potentiation factor, ratio of cytotoxic IC50 for etoposide alone to cytotoxic IC50 etoposide in presence of drug. Format: functional. Put shortly:
as §1

Assay [4] concerns HCT-116. In words: Cytotoxicity against human HCT116 cells after 2 days. Conditions: HCT-116, 48 h.

Poly [ADP-ribose] polymerase 1, sequence (P09874 whole entry): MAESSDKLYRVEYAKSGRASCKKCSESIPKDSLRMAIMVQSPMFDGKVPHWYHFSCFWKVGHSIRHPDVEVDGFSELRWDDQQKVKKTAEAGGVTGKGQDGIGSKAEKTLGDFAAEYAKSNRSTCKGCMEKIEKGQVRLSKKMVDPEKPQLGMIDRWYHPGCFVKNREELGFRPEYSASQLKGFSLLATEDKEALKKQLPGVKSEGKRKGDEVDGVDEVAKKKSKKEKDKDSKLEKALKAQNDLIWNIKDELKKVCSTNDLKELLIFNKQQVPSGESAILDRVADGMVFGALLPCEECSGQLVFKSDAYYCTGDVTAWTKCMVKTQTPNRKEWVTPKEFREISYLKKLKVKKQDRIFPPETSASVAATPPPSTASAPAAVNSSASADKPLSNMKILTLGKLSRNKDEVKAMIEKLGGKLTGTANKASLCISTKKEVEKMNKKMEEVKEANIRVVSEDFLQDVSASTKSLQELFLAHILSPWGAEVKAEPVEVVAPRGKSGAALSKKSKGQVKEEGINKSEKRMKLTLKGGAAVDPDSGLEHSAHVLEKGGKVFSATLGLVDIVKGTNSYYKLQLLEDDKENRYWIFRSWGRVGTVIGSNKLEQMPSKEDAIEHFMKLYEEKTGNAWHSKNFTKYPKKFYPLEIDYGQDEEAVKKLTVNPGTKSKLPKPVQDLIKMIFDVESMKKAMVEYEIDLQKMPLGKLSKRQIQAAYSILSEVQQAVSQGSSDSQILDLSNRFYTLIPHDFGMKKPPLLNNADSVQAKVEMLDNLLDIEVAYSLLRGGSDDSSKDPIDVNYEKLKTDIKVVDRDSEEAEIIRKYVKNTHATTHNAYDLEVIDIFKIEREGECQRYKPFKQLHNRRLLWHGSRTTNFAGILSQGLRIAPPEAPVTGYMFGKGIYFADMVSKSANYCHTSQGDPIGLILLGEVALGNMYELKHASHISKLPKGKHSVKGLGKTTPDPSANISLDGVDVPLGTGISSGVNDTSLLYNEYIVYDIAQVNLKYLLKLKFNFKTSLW

Regarding `O=C1NCCc2c(OCCCCN3CCCCC3)cccc21`, the IC50 – broadly, the midpoint of a concentration-inhibition curve – in assay [1] came out at 10.8 µM.

For the compound `Cc1ccc2nc3c4ccccc4c(=O)[nH]c3n2c1`, 10 µM produced 19.2% inhibition in the assay with DU-145. Moreover, in assay [1], the 50% inhibitory concentration (IC50) was determined as 4.27 µM.

With `O=c1[nH]c2c(nc3cc(Cl)ccn32)c2ccccc12`, in the assay with DU-145, the inhibition (as a rule, how much of the control response was suppressed) at 10 µM was 11.4%. This compound also had an IC50 in assay [1] of 5.87 µM.

As to `O=c1[nH]c2c(nc3ncccn32)c2ccccc12`, the inhibition at 10 µM in the assay on DU-145 came to 14.2%. In assay [1], this compound had an IC50 of 5.78 µM.

`O=c1[nH]c2c(nc3c4ccccc4ccn32)c2ccccc12`: the inhibition at 10 µM with DU-145 amounted to 25.5%. The compound also had a half-maximal inhibitory concentration (IC50) in assay [1] of 4.11 µM.

Regarding `O=c1[nH]c2c(nc3ccc(Cl)cn32)c2ccccc12`, the inhibition at 10 µM in the assay on DU-145 was found to be 0.2%. This compound came in with an IC50 in assay [1] of 14.8 µM.

Regarding `O=c1[nH]c2c(nc3cc(S(=O)(=O)NCCCN4CCOCC4)ccn32)c2ccccc12`, in assay [1], the IC50 amounted to 0.036 µM.

Compound `O=c1[nH]c2c(nc3ccc(Br)cn32)c2ccccc12` yielded an inhibition at 10 µM in the assay on DU-145 of 6.8%. In assay [1], this compound came in with a concentration for half-maximal inhibition (IC50) of 12.1 µM.

In the assay with DU-145, `COc1cc2nc3c4ccccc4c(=O)[nH]c3n2cn1` showed an inhibition at 10 µM of 0%. The compound further came in with an IC50 in assay [1] of over 100 µM.

Take `Cc1cccc2nc3c4ccccc4c(=O)[nH]c3n12`: at 10 µM the inhibition with DU-145 was 25.6%. In assay [1], this compound displayed a concentration for half-maximal inhibition (IC50) of over 100 µM.

In turn, `O=c1[nH]c2c(nc3ccccn32)c2ccccc12` yielded an inhibition at 10 µM with DU-145 of 7.9%. The compound also had an IC50 in assay [1] of 0.85 µM.

Compound `Cc1cc(C)n2c(c1)nc1c3ccccc3c(=O)[nH]c12` yielded an inhibition at 10 µM in the assay with DU-145 of 38.5%. Moreover, in assay [1], the half-inhibitory concentration (IC50) is over 100 µM.

The compound `Cc1cccn2c1nc1c3ccccc3c(=O)[nH]c12` returned an inhibition at 10 µM in the assay on DU-145 of 9.1%. The concentration for half-maximal inhibition (IC50) in assay [1] is 3.31 µM.

Consider `Cc1ccn2c(c1)nc1c3ccccc3c(=O)[nH]c12`, for which the PF50 in the assay with HCT-116 [2] and in the assay with HCT-116 [3] was 1.7 in each case. The compound also came in with an inhibition at 10 µM in the assay on DU-145 of 0%. For the same compound, in assay [1], 0.47 µM corresponded to half-maximal inhibition (IC50).

As for `Cc1ccn2c(n1)nc1c3ccccc3c(=O)[nH]c12`, the PF50 in the assay on HCT-116 [2] turned out to be 1.1; in the assay on HCT-116 [3] it was 1.2. In the assay on DU-145, this compound showed an inhibition at 10 µM of 27.7%. For the same compound, the half-maximal inhibitory concentration (IC50) in assay [1] is 0.56 µM.

In turn, `O=c1[nH]c2c(nc3cnccn32)c2ccccc12` showed an inhibition at 10 µM in the assay on DU-145 of 18.7%. Also, in assay [1], the IC50 worked out at 3.23 µM.

For `CC[C@@]1(O)C(=O)OCc2c1cc1n(c2=O)Cc2cc3ccccc3nc2-1` [CAMPTOTHECIN], the inhibition at 10 µM in the assay with DU-145 was determined as 69.4%.

The compound `COc1cccc2c1C(=O)c1c(O)c3c(c(O)c1C2=O)C[C@@](O)(C(=O)CO)C[C@@H]3O[C@H]1C[C@H](N)[C@H](O)[C@H](C)O1` [DOXORUBICIN HYDROCHLORIDE] showed an inhibition at 10 µM with DU-145 of 70.3%.

Regarding `COc1cc([C@@H]2c3cc4c(cc3[C@@H](O[C@@H]3O[C@@H]5CO[C@@H](C)O[C@H]5[C@H](O)[C@H]3O)[C@H]3COC(=O)[C@H]23)OCO4)cc(OC)c1O` [ETOPOSIDE], the inhibition at 10 µM in the assay on DU-145 turned out to be 72.1%. This compound displayed a concentration for half-maximal inhibition (IC50) in the assay on HCT-116 [4] of 14.4 µM.

With `Cn1nnc2c(C(N)=O)ncn2c1=O` [TEMOZOLOMIDE], half-maximal inhibition in the assay on HCT-116 [4] (IC50) required 4.34 µM.

(Values after ChEMBL document CHEMBL1152644, “Synthesis of isoquinolinone-based tetracycles as poly (ADP-ribose) polymerase-1 (PARP-1) inhibitors” (Bioorg Med Chem, 2009).)
